Bioassay records deposited in PubChem by several laboratories.
Hits are enriched below; roughly 1.3% of the tested compounds scored in any of these assays.
TDP2 inh: human TDP2 enzyme inhibitors, primary screen, biochemical, epi absorbance, recombinant enzyme | T5PNP hydrolysis, p-nitrophenol absorbance 415 nm | inhibition, % at 12.8 µM | 370,000 compounds, 0.34% hits | AID 720702, 2013;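 active = inhibition above the mean of all tested compounds plus 3 SD, set per campaign, cut at about 25% in these data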
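Test system: human TDP2 enzyme; Input: 120 nM TDP2 per well; Buffer or medium: Mg2+-containing Tris-HCl buffer, pH 7.5; Reagent: 5 mM T5PNP; Dosing: 12.8 µM single point, 1% DMSO; Incubation: reaction 2 h, 37 °C; Detection: p-Nitrophenol epi absorbance; Read-out: % inhibition relative to enzyme-containing and enzyme-free wells; Replicates: single well per compound.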
ASAP1 GAP inh: inhibitors of human ASAP1 ArfGAP activity, primary screen, biochemical, fluorescence polarization; inhibition, % at 16.5 µM; ASAP1-stimulated ARF1 GTP hydrolysis, GDP FP detection; 360,000 compounds, 0.19% hits; in the data active = inhibition above about 25%
Target sequence (Q9ULH1 325-724 limits assumed): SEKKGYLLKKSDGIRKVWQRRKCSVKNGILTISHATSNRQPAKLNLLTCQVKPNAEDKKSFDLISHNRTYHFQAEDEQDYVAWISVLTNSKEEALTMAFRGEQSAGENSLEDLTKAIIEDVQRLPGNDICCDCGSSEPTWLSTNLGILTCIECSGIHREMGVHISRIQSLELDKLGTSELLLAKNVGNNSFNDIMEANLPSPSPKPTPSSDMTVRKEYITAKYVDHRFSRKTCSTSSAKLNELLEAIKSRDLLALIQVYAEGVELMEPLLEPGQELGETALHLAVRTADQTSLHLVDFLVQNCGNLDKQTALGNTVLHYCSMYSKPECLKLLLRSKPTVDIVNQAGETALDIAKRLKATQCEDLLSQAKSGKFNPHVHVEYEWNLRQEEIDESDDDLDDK
Casp6 inh: human caspase-6 inhibitors, primary screen, biochemical, VEID-R110 fluorescence, single point, set 2. purified caspase-6, Z-VEID-R110 cleavage fluorescence. P55212. 350,000 compounds, 0.53% hits. AID 686996, 2013. inhibition, % at 12.5 µM;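 active = mean inhibition across replicates at least about 35%, with every replicate also reaching that limit, limit read from the data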
ARFGAP1 inhibitor: inhibitors of rat ARFGAP1 GAP activity, primary screen, biochemical, fluorescence polarization, GDP tracer; AID 651572, 2012; Arfgap1-stimulated ARF1 GTP hydrolysis, GDP FP detection; inhibition, % at 16.5 µM; ADP-ribosylation factor GTPase-activating protein 1 (Rattus norvegicus), Q62848; 360,000 compounds, 0.26% hits;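 active = inhibition above a per-plate limit, mean inhibition of low control wells plus 3 SD, cut at about 25% in these data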
Target sequence (Q62848 1-136 limits assumed): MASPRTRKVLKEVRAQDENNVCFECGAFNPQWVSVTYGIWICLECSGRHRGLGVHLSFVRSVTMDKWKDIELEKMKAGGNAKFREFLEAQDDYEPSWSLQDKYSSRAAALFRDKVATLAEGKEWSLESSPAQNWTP
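System: truncated rat Arfgap1 GAP domain / Medium: HEPES-based buffer, pH 7.5 / Also added: N-terminally truncated human ARF1-GTP substrate / Incubation: enzyme reaction 120 min at 25 °C after 20 min preincubation / Measured by: FP of antibody-bound GDP Alexa 633 tracer, ex 620/em 688 nm / Replicates: singlicate, each compound tested once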
LEDGF integ inh: blockers of LEDGF/p75-dependent integrase strand transfer – biochemical, TR-FRET, high throughput, primary screen | TR-FRET IN-LEDGF/p75 DNA integration, Eu/Cy5 | inhibition, % at 3.7 µM | 370,000 compounds, 0.64% hits | AID 743269, 2014;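 active = inhibition above the screen-wide mean plus 3 SD, cut at about 13% in these data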;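 note: signal is the Cy5 over europium emission ratio at 671 and 618 nm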
ARFGAP1 inh conf: ARFGAP1 inhibitor hit confirmation, biochemical, fluorescence polarization, triplicate; shares compounds with ARFGAP1 inhibitor; ARFGAP1-stimulated ARF1 GTP hydrolysis, GDP tracer FP; inhibition, % at 16.5 µM; 890 compounds, 30% hits;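 active = average inhibition over triplicates above the hit cutoff set in the earlier primary screen, cut at about 25% in these data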
Numbers stand for hits; . = inactive; / = no result given.

SMILES	TDP2 inh	ASAP1 GAP inh	Casp6 inh	ARFGAP1 inhibitor	LEDGF integ inh	ARFGAP1 inh conf
CCCCNC(=O)COC(=O)c1c2c(nc3ccccc13)/C(=C/c1cccs1)CC2	.	.	/	.	.	/
OC(c1cccc(Cl)c1)c1nc(-c2csc3ccccc23)cs1 (stereo unspecified)	.	.	.	25	.	.
Cc1cc(C)c(S(=O)(=O)N(CC(=O)NCc2cccnc2)C2CCCCC2)c(C)c1	.	.	/	29.5	.	.
O=C(NCC1CCN(c2ccc(S(=O)(=O)N3CCOCC3)cc2)CC1)c1ccc(Cl)cc1	.	.	/	26	.	.
CCOc1cc2c(C#N)c(N3CCCCC3)nc(N)c2c(N)n1	.	.	/	.	.	/
Cc1cc(-c2nnc(SCC(=O)Nc3ccccc3C(F)(F)F)n2N)n[nH]1	.	.	.	.	.	/
Cc1ccc(-c2nn(-c3ccccc3)cc2/C=C2\SC(=S)N(CC(=O)O)C2=O)cc1	.	.	.	.	.	/
Cc1ccc(C(C)C)c(OCc2ccc(C(=O)N/N=C/c3ccc(O)cc3O)cc2)c1	.	.	.	30	.	32
COc1cc2c3nnc(-c4ccc(F)cc4)c-3cn(Cc3ccc(C)cc3)c2cc1OC	.	.	.	39	.	48
CC1(C)CC(NC(=O)c2ccc3c(c2)OCO3)CC(C)(C)N1	.	.	/	26.3	.	.
COc1ccc2oc(C(=O)OCC(=O)N3CC(C)CC(C)C3)c(C)c2c1 (stereo unspecified)	.	.	.	31	.	39
COc1ccc2cc(C(=O)Nc3ccc(S(N)(=O)=O)cc3)sc(=O)c2c1OC	.	.	.	24.7	.	.
Cc1ccc2nc(Nc3nc(CSc4nc5ccccc5s4)cc(=O)[nH]3)nc(C)c2c1	.	.	/	24.8	.	.
COc1cc(C(O)CO)ccc1O (stereo unspecified)	.	.	.	.	.	/
NC1=NC[C@H](Cc2ccccc2)N1CCc1cc(C(F)(F)F)cc(C(F)(F)F)c1	.	.	.	25.5	.	.
CC1CCC(NC(=O)c2ccc3c(c2)OCO3)CC1 (stereo unspecified)	.	.	.	.	.	/
COCCCn1c(C)cc(C(=O)CN2c3cccc4cccc(c34)S2(=O)=O)c1C	.	.	.	32	.	36
Cc1cc(C(=O)O)n(C(C)(C)C)n1	.	.	.	27	.	.
CC(C)NC(=O)CCCn1cc([N+](=O)[O-])cn1	.	.	.	.	.	/
COc1ccc(/C(C)=N/NC(=O)c2sccc2-n2cccc2)cc1	.	.	.	29.2	.	.
CCc1ccc(OCC(=O)N/N=C(\C)c2ccc(O)cc2O)cc1	.	.	.	.	.	/
O=C(C[C@@H]1C=C[C@H](NS(=O)(=O)c2ccc(F)cc2)[C@H](CO)O1)NCc1ccccc1F	/	/	.	/	/	/
Nc1cc(=O)[nH]c(SCC(=O)Nc2ccc([N+](=O)[O-])cc2)n1	.	.	.	.	.	/
c1ccc(NC2=NCCN2CCC2CCCCC2)cc1	.	.	.	.	.	/
CCCn1c(N)c(N(CCOC)C(=O)c2ccc([N+](=O)[O-])cc2Cl)c(=O)[nH]c1=O	.	.	.	.	.	/
SMILES	TDP2 inh	ASAP1 GAP inh	Casp6 inh	ARFGAP1 inhibitor	LEDGF integ inh	ARFGAP1 inh conf
CCCc1cc(=O)oc2cc(OCC(=O)NCCc3c[nH]c4ccccc34)ccc12	.	.	.	26.1	.	.
c1ccc(NCc2nc(-c3ccccc3)no2)cc1	.	.	/	.	.	/
O=c1c2ccccc2nc(/C=C/c2ccccc2)n1CCc1ccccc1	.	.	.	51.7	.	.
Cc1ncoc1C(=O)Nc1cccc(Cl)c1	/	/	.	/	/	/
Cc1ccc(NC(=O)c2cccc(S(=O)(=O)NCc3ccccc3)c2)nc1	.	.	.	35.1	.	.
COc1ccc([N+](=O)[O-])cc1NC(=S)NC(C)=O	.	.	.	.	.	/
CC(=O)Nc1ccc2c(c1)C(=O)N(C)[C@H]1CC[C@@H](CC(=O)NCc3ccc(F)cc3)O[C@H]1CO2	/	/	.	/	/	/
Cc1ccc(NC2CNC(=O)NC2=O)cc1C (stereo unspecified)	.	.	.	.	.	/
CC(=O)c1ccccc1C(=O)N1CCCC(N2CCN(Cc3ccc4c(c3)OCO4)CC2)C1 (stereo unspecified)	.	.	.	.	.	/
Cc1ccc(C(=O)N/N=C\c2cccc(OC(=O)c3cccc(F)c3)c2)cn1	.	.	.	.	.	/
NC(=O)c1ccc(NC(=O)COC(=O)/C=C/c2cn(-c3ccccc3)nc2-c2cccnc2)cc1	.	.	.	30	.	46
COc1ccc(/C=C/C(=O)OCC(=O)N2CC(=O)Nc3ccccc32)cc1S(=O)(=O)N1CCOCC1	.	.	.	.	.	/
Cn1c2ccccc2c(=O)c2c(=O)n(Cc3cccc4ccccc34)cnc21	.	/	/	/	.	/
CCCOc1ccc(C(=O)Nc2ccc(S(=O)(=O)N3C[C@@H]4C[C@@H](C3)c3cccc(=O)n3C4)cc2)cc1	.	.	.	25	.	.
CC(=O)N1CCN(C(=O)c2cccc(S(=O)(=O)N3CCN(c4ccccc4)CC3)c2)CC1	.	.	.	.	.	/
O=C1CCC(c2ccccc2)(c2ccccc2)CC1	.	.	.	28	.	.
COc1ccc(NS(=O)(=O)c2cccc(C(=O)N/N=C(\C)c3ccncc3)c2)cc1	.	.	.	39	.	.
COc1ccc2c3c([nH]c2c1)[C@H](CO)N(C(=O)c1ccncc1)CC31CCN(C(=O)Nc2cccc(F)c2)CC1	/	/	.	/	/	/
O=C1CC(N2CCC(c3nc4ccccc4s3)CC2)C(=O)N1Cc1ccccc1 (stereo unspecified)	.	.	/	37	.	.
COc1ccc(CNC(=O)C2CCC(=O)N(C3CCCCCC3)C2)c(OC)c1 (stereo unspecified)	.	.	.	.	.	/
COc1ccc2cc(C(=O)Nc3ccccc3)sc(=O)c2c1OC	.	.	.	.	.	/
CC1(C)Cc2c(cnn2-c2ccccc2)-c2c1c1ccccc1n2CC(O)CCl (stereo unspecified)	.	.	/	26	.	.
Cn1c(=O)c2cc(NC(=S)NC3CCCCC3)ccc2n1Cc1ccc(F)cc1	.	.	.	.	.	/
CCc1ccc(OCCNC(=O)c2ccccc2SCc2ccccc2)cc1	.	.	/	.	.	/
Cc1cc(OCC(=O)Nc2cccnc2)c2c(C)c(C)c(=O)oc2c1	.	.	.	28.8	.	29.8
